From ChEMBL document CHEMBL1130174, “Pyrrolidine-3-carboxylic acids as endothelin antagonists. 2. Sulfonamide-based ETA/ETB mixed antagonists” (J Med Chem, 1997)
Square brackets hold non-standard residues; d marks the D form. Peptide text beside a SMILES is read from it. * marks the point of attachment. Piperazinyl(4-Ph) = c1ccc(N2CCN(*)CC2)cc1; dGly(2-thienyl) = N[C@@H](C(=O)O)c1cccs1

Assays:
[1] = Half-life is obtained after oral dosing of rats.; format: ADME, organism-based; details: rat, in vivo
[2] = Half-life is obtained after intravenous dosing of rats.; format: ADME, organism-based; details: rat, in vivo
[3] = molecular target: T1, Endothelin receptor type B (Sus scrofa, UniProt P35463); assay: Ability to displace endothelin ([125I]ET-3) from endothelin B receptor derived from cerebellar tissue of porcine.
T1 sequence (P35463 whole entry): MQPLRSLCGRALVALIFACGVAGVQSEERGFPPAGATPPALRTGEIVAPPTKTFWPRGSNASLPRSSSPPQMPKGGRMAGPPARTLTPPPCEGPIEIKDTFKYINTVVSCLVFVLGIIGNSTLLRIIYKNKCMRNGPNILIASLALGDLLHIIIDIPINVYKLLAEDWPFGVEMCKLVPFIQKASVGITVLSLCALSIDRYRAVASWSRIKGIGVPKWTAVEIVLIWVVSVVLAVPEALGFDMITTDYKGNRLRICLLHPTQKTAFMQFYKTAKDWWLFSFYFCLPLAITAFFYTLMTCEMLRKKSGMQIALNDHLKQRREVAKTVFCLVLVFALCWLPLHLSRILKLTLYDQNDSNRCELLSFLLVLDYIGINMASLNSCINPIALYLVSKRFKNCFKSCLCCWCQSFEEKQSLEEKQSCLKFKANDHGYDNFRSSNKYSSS

[4] = Maximum drug concentration is determined after oral dosing in rats.; format: ADME, organism-based; set-up: route oral; details: rat, in vivo
[5] = (§1) Total drug exposure is determined after oral dosing in rats.; format: ADME, organism-based; set-up: concentration or dose not given beside the values; details: rat, in vivo
[6] = Oral bioavailability in rat; format: ADME, organism-based; details: in vivo
[7] = molecular target: T2, Endothelin receptor type B (Homo sapiens, UniProt P24530); assay: Ability to block the ET-1-induced hydrolysis of inositol phosphate in Endothelin B receptor of chinese hamster ovary(CHO) cells.; format: functional
T2 sequence (P24530 whole entry): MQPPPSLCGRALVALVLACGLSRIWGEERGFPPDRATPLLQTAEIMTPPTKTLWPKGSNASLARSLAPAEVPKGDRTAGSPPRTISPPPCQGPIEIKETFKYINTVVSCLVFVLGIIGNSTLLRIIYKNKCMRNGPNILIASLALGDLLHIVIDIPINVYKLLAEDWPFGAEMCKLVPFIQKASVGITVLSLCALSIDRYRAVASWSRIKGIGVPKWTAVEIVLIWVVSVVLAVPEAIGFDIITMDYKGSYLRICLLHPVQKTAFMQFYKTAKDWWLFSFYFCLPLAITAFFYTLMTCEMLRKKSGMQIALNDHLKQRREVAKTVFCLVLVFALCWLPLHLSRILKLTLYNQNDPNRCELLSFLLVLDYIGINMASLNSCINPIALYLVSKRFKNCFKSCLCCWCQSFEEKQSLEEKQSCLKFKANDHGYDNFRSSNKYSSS

[8] = molecular target: T2, Endothelin receptor type B; assay: Binding assay performed using human Endothelin B receptor (hETB) expressed in chinese hamster ovary cells(CHO); format: cell-based
Rattus norvegicus = assay: as §1; format: ADME, organism-based; set-up: concentration or dose not given beside the values; details: in vivo
[9] = Ratio of endothelin A receptor and endothelin B receptor.
Endothelin-1 receptor [10] = molecular target: T3, Endothelin-1 receptor (Homo sapiens, UniProt P25101); assay: Ability to displace endothelin ([125I]ET1) from human Endothelin A receptor
T3 sequence (P25101 whole entry): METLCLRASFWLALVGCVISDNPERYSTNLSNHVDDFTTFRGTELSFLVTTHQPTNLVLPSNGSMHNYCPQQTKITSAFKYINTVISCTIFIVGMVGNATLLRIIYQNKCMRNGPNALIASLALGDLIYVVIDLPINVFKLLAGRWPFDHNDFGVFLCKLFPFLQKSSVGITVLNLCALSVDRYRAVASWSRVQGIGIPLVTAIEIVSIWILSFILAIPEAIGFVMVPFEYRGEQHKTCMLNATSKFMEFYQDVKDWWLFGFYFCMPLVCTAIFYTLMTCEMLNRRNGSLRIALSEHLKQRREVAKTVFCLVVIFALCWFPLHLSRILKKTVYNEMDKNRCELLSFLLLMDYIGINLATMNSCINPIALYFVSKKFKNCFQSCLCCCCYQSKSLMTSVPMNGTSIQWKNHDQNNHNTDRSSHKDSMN
Outline: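 Membranes from CHO cells stably transfected with human ETA, prepared at 4 °C and stored at -80 °C. Buffer: 20 mM Tris pH 7.4, 100 mM NaCl, 10 mM MgCl2, 0.2% BSA, protease inhibitors. Bound ligand separated by glass-fibre filtration. Nonspecific binding with 1 µM unlabeled ET-1. IC50 is the mean of at least two determinations.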

[11] = molecular target: T2, Endothelin receptor type B; assay: Ability to displace endothelin ([125I]ET1) from human Endothelin B receptor
Endothelin-1 receptor [12] = molecular target: T4, Endothelin-1 receptor (Rattus norvegicus, UniProt P26684); assay: Ability to displace endothelin ([125I]ET1) from endothelin A receptor derived from MMQ cells of rodent.; format: cell-based, Rodentia sp.
T4 sequence (P26684 whole entry): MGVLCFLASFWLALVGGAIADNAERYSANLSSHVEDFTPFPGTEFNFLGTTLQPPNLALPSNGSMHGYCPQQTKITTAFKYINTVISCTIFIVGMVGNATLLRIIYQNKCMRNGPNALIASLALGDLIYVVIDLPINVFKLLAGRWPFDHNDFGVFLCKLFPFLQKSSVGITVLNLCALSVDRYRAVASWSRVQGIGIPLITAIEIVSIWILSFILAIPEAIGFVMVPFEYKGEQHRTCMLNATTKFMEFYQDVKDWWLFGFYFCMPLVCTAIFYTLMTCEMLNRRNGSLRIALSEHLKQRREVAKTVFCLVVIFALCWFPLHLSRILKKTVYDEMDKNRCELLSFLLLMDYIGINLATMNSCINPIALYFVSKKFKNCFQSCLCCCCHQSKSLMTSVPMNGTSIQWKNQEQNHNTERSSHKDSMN

Endothelin-1 receptor [13] = molecular target: T3, Endothelin-1 receptor; assay: Binding assay performed using human Endothelin A receptor (hETA) expressed in chinese hamster ovary cells(CHO).; format: cell-based

Row | Structure (SMILES) | half-life [1] [h] | half-life [2] [h] | IC50 [3] [nM] | Cmax [4] [ng/mL] | AUC [5] [ng·h/mL] | bioavailability [6] [%] | IC50 [7] [nM] | IC50 [8] [nM] | AUC (Rattus norvegicus) [ng·h/mL] | IC50 (Endothelin-1 receptor [12]) [nM] | IC50 (Endothelin-1 receptor [13]) [nM] | Ratio [9] | IC50 (Endothelin-1 receptor [10]) [nM] | IC50 [11] [nM] | Ki (Endothelin-1 receptor [10]) [nM] | Ki [11] [nM]
1 | CCCCCS(=O)(=O)N(CCC)CCN1C[C@H](c2ccc3c(c2)OCO3)[C@@H](C(=O)O)[C@@H]1c1ccc(OC)c(F)c1 (stereo in doubt; 15b) | 8.1 | 5 | 0.29 | 2400 | – | 54 | 1.28 | 0.28 | 11200 | – | – | – | – | – | – | –
2 | CC(C)C[C@@H]1NC(=O)[C@@H](c2cccs2)NC(=O)[C@H](CC(=O)O)NC(=O)[C@H](CC(=O)N2CCN(c3ccccc3)CC2)NC(=O)[C@@H](CC(=O)O)NC(=O)[C@@H](Cc2c[nH]c3ccccc23)NC1=O (cyclo(D(Piperazinyl(4-Ph))D[dGly(2-thienyl)]L[dW][dD])) | – | 0.5 | – | – | – | – | – | – | – | – | – | 540 | 0.24 | 130 | – | –
3 | CCCOc1ccc2c(c1)[C@@H](c1ccc(OC)cc1OCC(=O)O)[C@H](C(=O)O)[C@H]2c1ccc2c(c1)OCO2 [SB-209670] | – | – | – | – | – | – | – | – | – | – | – | 90 | – | – | 0.2 | 18
4 | CCCOc1ccc2c(c1)[C@@H](c1ccc(OC)cc1OCCO)[C@H](C(=O)O)[C@H]2c1ccc2c(c1)OCO2 | – | 2 | – | – | – | 60 | – | – | – | – | – | 100 | – | – | 1.1 | 110
5 | CCCN(CCN1C[C@H](c2ccc3c(c2)OCO3)[C@@H](C(=O)O)[C@@H]1c1ccc(OC)c(F)c1)S(=O)(=O)CCCCl (stereo in doubt; 15d) | 9.6 | 14 | 0.2 | 400 | – | 25 | 0.83 | 0.14 | 2200 | 0.094 | 0.07 | – | – | – | – | –

More lines, main results first:

Row | half-life [1] [h] | half-life [2] [h] | IC50 [3] [nM] | Cmax [4] [ng/mL] | AUC [5] [ng·h/mL] | bioavailability [6] [%] | IC50 [7] [nM] | IC50 [8] [nM] | AUC (Rattus norvegicus) [ng·h/mL] | IC50 (Endothelin-1 receptor [12]) [nM] | IC50 (Endothelin-1 receptor [13]) [nM] | Structure (SMILES) | Ratio [9] | IC50 (Endothelin-1 receptor [10]) [nM] | IC50 [11] [nM] | Ki (Endothelin-1 receptor [10]) [nM] | Ki [11] [nM]
6 | 7.3 | 6.9 | 0.32 | 1100 | 3700 | 31 | 0.6 | 0.47 | – | – | – | CCCCS(=O)(=O)N(CCC)CCN1C[C@H](c2ccc3c(c2)OCO3)[C@@H](C(=O)O)[C@@H]1c1ccc(OC)c(F)c1 (stereo in doubt; 15a) | – | – | – | – | –
7 | 6.4 | 3.3 | 0.34 | 700 | – | 40 | 1.12 | 0.48 | 2800 | – | – | CCCCCCS(=O)(=O)N(CCC)CCN1C[C@H](c2ccc3c(c2)OCO3)[C@@H](C(=O)O)[C@@H]1c1ccc(OC)c(F)c1 (stereo in doubt; 15c) | – | – | – | – | –
8 | – | 2 | – | – | – | 60 | – | – | – | – | – | CCCc1cc(C(=O)O)ccc1OC(C(=O)NS(=O)(=O)c1ccc(C(C)C)cc1)c1ccc2c(c1)OCO2 [L-754142] | 17 | 0.26 | 4.4 | – | –
9 | 8.9 | 4.3 | 0.32 | 1200 | – | 25 | 1.46 | 0.2 | 4300 | – | – | CCCN(CCN1C[C@H](c2ccc3c(c2)OCO3)[C@@H](C(=O)O)[C@@H]1c1ccc(OC)c(F)c1)S(=O)(=O)CCCC(F)(F)F (stereo in doubt; 15e) | – | – | – | – | –
